Measured values gathered from unrelated publications.
Each line is one published result; the experiments were not run side by side.
Organism: Staphylococcus aureus

SMILES	read-out	technique	strain	time	notes	quantity	result
COc1c(N2CC3CCCNC3C2)c(F)cc2c(=O)c(C(=O)OCc3cnc([N+](=O)[O-])s3)cn(C3CC3)c12 (stereo not drawn)	microbial growth		ATCC29213			MIC	0.09 µM
CO[C@@H]1[C@@H](OC(N)=O)[C@@H](O)[C@H](Oc2ccc3c(O)c(NC(=O)c4ccc(O)c(CC=C(C)C)c4)c(=O)oc3c2C)OC1(C)C	microbial growth		MRSA		drug-resistant strain, clinical isolate	MIC	0.25 µg/mL
C[C@H]1COc2c(N3CCN(C)CC3)c(F)cc3c(=O)c(C(=O)O)cn1c23	microbial killing		ATCCBAA1717 MRSA			MBC	0.48 µg/mL
O=c1ccc2nc3ccc(OCc4ccc([N+](=O)[O-])o4)cc3oc-2c1	microbial growth			24 h		MIC	> 32 µg/mL
CN[C@H](CC(C)C)C(=O)N[C@H]1C(=O)N[C@@H](CC(N)=O)C(=O)N[C@H]2C(=O)N[C@H]3C(=O)N[C@H](C(=O)N[C@H](C(=O)O)c4cc(O)cc(O)c4-c4cc3ccc4O)[C@H](O)c3ccc(c(Cl)c3)Oc3cc2cc(c3O[C@@H]2O[C@H](CO)[C@@H](O)[C@H](O)[C@H]2O[C@H]2C[C@](C)(N)[C@H](O)[C@H](C)O2)Oc2ccc(cc2Cl)[C@H]1O	microbial killing		ATCCBAA1717 MRSA			MBC	1.95 µg/mL
CN[C@H](CC(C)C)C(=O)N[C@H]1C(=O)N[C@@H](CC(N)=O)C(=O)N[C@H]2C(=O)N[C@H]3C(=O)N[C@H](C(=O)N[C@H](C(=O)O)c4cc(O)cc(O)c4-c4cc3ccc4O)[C@H](O)c3ccc(c(Cl)c3)Oc3cc2cc(c3O[C@@H]2O[C@H](CO)[C@@H](O)[C@H](O)[C@H]2O[C@H]2C[C@](C)(N)[C@H](O)[C@H](C)O2)Oc2ccc(cc2Cl)[C@H]1O	microbial killing	broth dilution	MRSA		drug-resistant strain	MBC	0.67 µM
COc1c(N2C[C@@H]3CCCN[C@@H]3C2)c(F)cc2c(=O)c(C(=O)O)cn(C3CC3)c12	microbial growth		ATCC29213			MIC	0.07 µM
C[C@@H]1CN2c3c(cc4c(N5C(=O)OC[C@@H]5C)noc4c3F)CC3(C(=O)NC(=O)NC3=O)[C@H]2[C@H](C)O1	microbial growth	broth dilution	ATCC29213			MIC	1 µg/mL
Oc1c(Cl)cc(Cl)cc1-c1[nH]c(Cl)c(Cl)c1Cl	microbial growth		ATCC29213 MSSA			MIC	0.29 µM
